Data: ChEMBL document CHEMBL1156507, “The M18 aspartyl aminopeptidase of the human malaria parasite Plasmodium falciparum” (J Biol Chem, 2007)

Test system: not listed separately
Experiment: Binding affinity against recombinant Plasmodium falciparum D10 M18AAP
Summary of the method: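 Recombinant His6-tagged PfM18AAP was expressed in baculovirus-infected Sf9 cells and purified on Ni-NTA-agarose. Enzyme (60 nM) was preincubated 30 min in 50 mM Tris-HCl, pH 7.5, then added to the fluorogenic substrate H-Asp-NHMec. Initial hydrolysis rates were read by fluorescence (ex 370 nm, em 460 nm) with inhibitor present.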

Row | SMILES | Ki [µM]
1 | N[C@@H](CCC(=O)O)P(=O)(O)O | 0.34
2 | NC(CCCC(=O)O)P(=O)(O)O (centres undefined) | 105
3 | NC(CC(=O)O)P(=O)(O)O (centres undefined) | 27
4 | CC(CP(=O)(O)C(N)CC(=O)O)C(=O)O (centres undefined) | 183
5 | CP(=O)(O)C(N)CC(=O)O (centres undefined) | 395
6 | NC(CCP(=O)(O)O)P(=O)(O)O (centres undefined) | 4.4
7 | NC(CCC(=O)O)P(=O)(O)c1ccccc1 (centres undefined) | > 2000
8 | CC(CP(=O)(O)C(N)CCC(=O)O)C(=O)O (centres undefined) | 42.7

Test system: Plasmodium falciparum
Experiment: Binding affinity against recombinant Plasmodium falciparum D10 M18AAP at 1.83 mM
Summary of the method: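 Phosphonic/phosphinic amino-acid analogues and phosphinate dipeptides tested on rPfM18AAP in the fluorogenic assay: initial rate of H-Asp-NHMec hydrolysis (ex 370/em 460 nm) at pH 7.5, enzyme preincubated 30 min in 50 mM Tris-HCl; inhibited rates compared with an enzyme-plus-substrate control.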

Row | Activity [%] | SMILES
9 | 20 | NC(CCC(=O)O)P(=O)(O)c1ccccc1 (centres undefined)
